Several values for one entry are separate records, joined by “and”; a condition that tells them apart may be missing. Equal entries are not always repeated. Entries after “also recorded” stand apart in the source; their conditions may differ. Where two headings read alike, the source gives them in different places.
Legend:
P. falciparum CQ^S-3D7 [1] = test: Growth inhibition assay; type: cell-based, Plasmodium falciparum; conditions: for inhibition at 10 µM: 3D7, 10 μM; for IC50: one intra-erythrocytic cycle
P. falciparum CQ^S-3D7 [2] = conditions: stated IC50 of the standard drug, used as positive control; ref not given; cited from earlier work
P. falciparum CQ^R-RKL-9 = test: Growth inhibition assay; type: cell-based, Plasmodium falciparum
CQ^S-3D7 P. falciparum = test: Growth progression analysis / blood stage-specific effect; type: cell-based, Plasmodium falciparum
[3] = system: hemozoin in synchronized ring-stage parasites; test: Hemozoin assay; type: cell-based, Plasmodium falciparum; conditions: 10 μM; 30 h
Summary of the method: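 P. falciparum cultures were synchronized at ring stage, held at 6 % parasitemia, and treated with test compound for 30 h in triplicate. Cells were then treated with 2.5 % SDS in 0.1 M sodium bicarbonate (pH 8.8) for 10 min at RT and centrifuged. The pellet was resuspended in 5 % SDS/50 mM NaOH for 30 min. Monomeric heme was read as A405 minus A750.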

Hemolytic activity = type: cell-based, human; conditions: human, red blood cell suspension (10 %, v/v), pH 7.4
Summary of the method: (§1)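 Washed human RBCs (10 %, v/v) were resuspended in PBS (pH 7.4) and incubated with test compound at 1.5–800 μM for 1 h at 37 °C. After centrifugation, supernatant absorbance was read at 415 nm. RBCs treated with 1 % (v/v) Triton X-100 were the positive control. Run in triplicate.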

human RBCs = test: Hemolytic activity; type: cell-based; conditions: 1.5–800 μM
Summary of the method: as §1

MTT cytotoxicity assay [4] = type: cell-based, human; conditions: human, HEK293 cells
Summary of the method: (§2)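 Cells were seeded in DMEM with 10 % FBS (HEK293 2 × 10^4 per well; HepG2 10^4 per well) and incubated overnight at 37 °C in 5 % CO2. Test compound was added at 2.5–600 μM (HEK293) or 2–500 μM (HepG2) for 24 h at 37 °C, with untreated cells as control. MTT was added (stock 5 mg/mL in PBS), formazan was dissolved in DMSO, and absorbance read at 570 nm. Run in triplicate.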

HEK293 cells = test: MTT cytotoxicity assay; type: cell-based, human; conditions: HEK293; 2.5–600 μM
Summary of the method: as §2

MTT cytotoxicity assay [5] = type: cell-based, human; conditions: human, HepG2 cells
Summary of the method: as §2

HepG2 cells = test: MTT cytotoxicity assay; type: cell-based, human; conditions: HepG2; 2–500 μM
Summary of the method: as §2

[6] = biological target: recombinant 6xHis-CDPK1 protein (rPfCDPK1) (Plasmodium falciparum, UniProt P62344); test: Microscale thermophoresis; type: binding
Sequence of recombinant 6xHis-CDPK1 protein (rPfCDPK1) (P62344 whole entry): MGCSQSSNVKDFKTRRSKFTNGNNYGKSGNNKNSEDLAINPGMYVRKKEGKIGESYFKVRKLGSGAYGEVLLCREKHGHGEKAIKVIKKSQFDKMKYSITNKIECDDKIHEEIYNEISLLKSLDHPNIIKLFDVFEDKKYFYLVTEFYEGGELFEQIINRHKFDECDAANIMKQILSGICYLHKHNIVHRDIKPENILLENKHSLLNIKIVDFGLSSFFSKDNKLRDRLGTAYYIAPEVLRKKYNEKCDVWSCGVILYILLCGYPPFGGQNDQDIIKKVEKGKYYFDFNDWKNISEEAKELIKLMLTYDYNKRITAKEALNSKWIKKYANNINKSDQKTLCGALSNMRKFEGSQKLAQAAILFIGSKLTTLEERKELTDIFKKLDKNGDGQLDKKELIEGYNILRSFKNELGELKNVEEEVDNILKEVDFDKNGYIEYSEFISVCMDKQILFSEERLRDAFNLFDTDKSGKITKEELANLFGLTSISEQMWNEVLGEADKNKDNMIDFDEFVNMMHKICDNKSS
Summary of the method: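 Recombinant 6xHis-PfCDPK1 (10 μM) in HEPES-NaCl (pH 7.5) with 0.05 % Tween-20 was labelled with 30 μM cysteine-reactive red maleimide dye for 30 min at RT in the dark. It was then column-purified, keeping fractions below 1000 fluorescence counts. Test compound was serially titrated (4.8 nM–80 μM or 2.4 nM–40 μM) against constant labelled protein and premixed 10 min at RT in the dark. MST was run at RT, 20 % LED and 40 % MST power.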

rPfCDPK1 = rPfCDPK1 (Plasmodium falciparum, UniProt P62344); test: In vitro kinase assay; type: biochemical
Sequence of rPfCDPK1 (P62344 whole entry): as above
Summary of the method: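 100 ng 6xHis-CDPK1 per reaction in 100 mM Tris-Cl pH 7.4, 50 mM MgCl2, 2.5 mM DTT, 2.5 mM MnCl2, with or without Ca2+ (2.5 mM EGTA). Dephosphorylated bovine casein substrate. Enzyme pre-incubated with test compound (1 or 5 µM) for 20 min at RT. ATP-started reaction run 1 h at 30 °C. ADP formation read by ADP-Glo luminescence.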

[7] = system: mammalian kinome (HepG2 lysate); test: In vitro kinase assay with HepG2 lysate; type: biochemical, human; conditions: HepG2 cytosolic fraction; 1 and 5 μM
Summary of the method: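 HepG2 cells (10^7) were lysed for 1 h at 4 °C in 20 mM Tris (pH 7.7), 0.5 % NP-40, 200 mM NaCl, 50 mM NaF, 0.2 mM orthovanadate, protease inhibitors and 0.1 % 2-mercaptoethanol. The lysate was spun at 13,000 rpm for 10 min. Kinase activity of the supernatant was measured by ADP-Glo luminescence with test compound at 1 and 5 μM.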

PfCDPK1 = conditions: cited from earlier work
[8] = Plasmodium falciparum, CQ^S-3D7
[9] = Plasmodium falciparum, 3D7, CQ^S-3D7

SMILES: COc1ccc(C(=O)/C=C/c2cn(Cc3cn(-c4ccnc5cc(Cl)ccc45)nn3)c3ccccc23)cc1 [7n, (E)-3-(1-((1-(7-chloroquinolin-4-yl)-1H-1,2,3-triazol-4-yl)methyl)-1H-indol-3-yl)-1-(4-methoxyphenyl)prop-2-en-1-one]
- inhibition at 10 µM (P. falciparum CQ^S-3D7 [1]; [8]): > 50%

SMILES: CCN(CC)CCCC(C)Nc1ccnc2cc(Cl)ccc12 (stereo not drawn) [CQ, chloroquine]
- IC50 (P. falciparum CQ^S-3D7 [2]): 25 nM

SMILES: Cc1ccccc1C(=O)/C=C/c1cn(Cc2cn(-c3ccnc4cc(Cl)ccc34)nn2)c2ccccc12 [7r, (E)-3-(1-((1-(7-chloroquinolin-4-yl)-1H-1,2,3-triazol-4-yl)methyl)-1H-indol-3-yl)-1-o-tolylprop-2-en-1-one]
- IC50 (P. falciparum CQ^S-3D7 [1]; CQ^S-3D7): 1800 nM
- inhibition at 10 µM (P. falciparum CQ^S-3D7 [1]; [8]): > 50%
- IC50 (P. falciparum CQ^S-3D7 [1]; [9]): 3500 nM
- IC50 (P. falciparum CQ^R-RKL-9; CQ^R-RKL-9, one intra-erythrocytic cycle): 2700 nM
- Resistance Index (RI) (P. falciparum CQ^R-RKL-9; IC50 CQ^R-RKL-9/CQ^S-3D7): 1.49
- intra-erythrocytic progression: stage affected (CQ^S-3D7 P. falciparum): effective against the mature stages of the parasite
- growth progression, morphology (CQ^S-3D7 P. falciparum; ring stage treated at IC50 concentration, 40 and 56 h post-treatment): stuck at the trophozoite stage with altered morphology
- free monomeric heme (control-free heme) [3]: 48.8% and 48%
- hemolysis at 1 h, 50 µM (Hemolytic activity): 2.3%
- hemolysis at 1 h, 800 µM (Hemolytic activity): 5.9%
- hemolytic activity in words (human RBCs): no significant lysis; also recorded: no apparent hemolytic activity
- viability at 24 h, 100 µM (MTT cytotoxicity assay [4]): > 90%
- cytotoxicity in words (HEK293 cells): non-cytotoxic
- viability at 24 h, 100 µM (MTT cytotoxicity assay [5]): > 90%
- cytotoxicity in words (HepG2 cells): non-cytotoxic
- Kd [6]: 7200 nM
- inhibition at 1 µM (rPfCDPK1; read-out: PI of PfCDPK1 (inhibition of phosphorylation activity), 1 μM): 45.5%
- inhibition at 5 µM (rPfCDPK1; read-out: PI of PfCDPK1 (inhibition of phosphorylation activity), 5 μM): 43.8%
- inhibition of host kinase activity in words [7]: no inhibition of the host kinase activity; also recorded: no inhibitory effect on the human kinome; also recorded: no inhibitory effect on the human kinases

SMILES: O=C(/C=C/c1cn(Cc2cn(-c3ccnc4cc(Cl)ccc34)nn2)c2ccccc12)c1ccccc1Cl [7h, (E)-1-(2-chlorophenyl)-3-(1-((1-(7-chloroquinolin-4-yl)-1H-1,2,3-triazol-4-yl)methyl)-1H-indol-3-yl)prop-2-en-1-one]
- inhibition at 10 µM (P. falciparum CQ^S-3D7 [1]; [8]): > 50%

SMILES: O=C(/C=C/c1cn(Cc2cn(-c3ccnc4cc(Cl)ccc34)nn2)c2ccccc12)c1cccs1 [7p, (E)-3-(1-((1-(7-chloroquinolin-4-yl)-1H-1,2,3-triazol-4-yl)methyl)-1H-indol-3-yl)-1-(thiophen-2-yl)prop-2-en-1-one]
- inhibition at 10 µM (P. falciparum CQ^S-3D7 [1]; [8]): > 50%

SMILES: COc1ccccc1C(=O)/C=C/c1cn(Cc2cn(-c3ccnc4cc(Cl)ccc34)nn2)c2ccccc12 [7l, (E)-3-(1-((1-(7-chloroquinolin-4-yl)-1H-1,2,3-triazol-4-yl)methyl)-1H-indol-3-yl)-1-(2-methoxyphenyl)prop-2-en-1-one]
- IC50 (P. falciparum CQ^S-3D7 [1]; [9]): 2400 nM
- Kd [6]: 17300 nM
- PI of PfCDPK1 (inhibition of phosphorylation activity) (rPfCDPK1; 1 μM): 71.9%
- inhibition of host kinase activity in words [7]: no inhibition of the host kinase activity

SMILES: O=C(/C=C/c1cn(Cc2cn(-c3ccnc4cc(Cl)ccc34)nn2)c2ccccc12)c1cccc(Br)c1 [7f, (E)-1-(3-bromophenyl)-3-(1-((1-(7-chloroquinolin-4-yl)-1H-1,2,3-triazol-4-yl)methyl)-1H-indol-3-yl)prop-2-en-1-one]
- inhibition at 10 µM (P. falciparum CQ^S-3D7 [1]; [8]): > 50%

SMILES: CCCCCC(=O)NCCc1c[nH]c2ccccc12 [A, N-[2-(1H-indol-3-yl)ethyl]hexanamide]
- PfCDPK1 inhibition potency in words (PfCDPK1): sub-micromolar potency

SMILES: O=Cc1cn(Cc2cn(-c3ccnc4cc(Cl)ccc34)nn2)c2ccccc12 [compound 9, 1-((1-(7-chloroquinolin-4-yl)-1H-1,2,3-triazol-4-yl)methyl)-1H-indole-3-carbaldehyde]
- growth inhibition in words (P. falciparum CQ^S-3D7 [1]; at the tested concentration, CQ^S 3D7): poor inhibition; also recorded: not a good inhibitor

Source: article PMC10847618 (Heliyon, 2024)
